Series [1] deals with Plasmodium falciparum. Kind of series: Antiplasmodial activity against Plasmodium falciparum NF54 in human erythrocytes by [3H]hypoxanthine uptake. The series is classed as functional, organism-based. As to conditions: NF54, 72 h. Put shortly:
(§1)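 [³H]hypoxanthine incorporation assay, modified. Infected human red cells were exposed to serial drug dilutions for 48 h at 37 °C under reduced O₂ and raised CO₂. [³H]hypoxanthine was then added and incubation continued for 24 h. Cells were harvested on glass-fibre filters and counted by liquid scintillation. IC50 was taken from the sigmoidal inhibition curve. Runs were in duplicate and repeated at least once.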

Series [2] concerns Plasmodium falciparum. The experiment in a line: Antiplasmodial activity against Plasmodium falciparum K1 in human erythrocytes by [3H]hypoxanthine uptake. The format is functional, organism-based. The conditions noted are these: K1, 72 h. Put shortly: as §1
The subject of series [3] is Trypanosoma brucei rhodesiense. Kind of series: Antitrypanosomal activity against Trypanosoma brucei rhodesiense STIB900 by Alamar blue assay. The series is classed as functional, organism-based. The procedure, abridged:
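Bloodstream parasites were grown in Minimum Essential Medium with 2-mercaptoethanol and 15% heat-inactivated horse serum, with serial drug dilutions, for 72 h at 37 °C in 5% CO₂. Alamar Blue was then added for 2–4 h more, and fluorescence read at excitation 530 nm and emission 590 nm. Signal was expressed as % of control to give IC50.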
(The colour change of resazurin is a common sign of viable cells or microbes.)

The nature of series [4]: Cytotoxicity against rat L6 cells after 4 days. As to conditions: read-out: MIC. The series is classed as cell-based. The procedure, abridged: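 Uninfected L-6 myoblasts were run in the same format as the T. cruzi assay: RPMI 1640 with 10% FBS and 2 mM L-glutamine, same serial drug dilution, 37 °C, 5% CO₂. The MIC was judged microscopically after 4 days.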
Series [5] concerns Trypanosoma cruzi. The experiment in a line: Antitrypanosomal activity against galactosidase gene containing Trypanosoma cruzi Tulahuen C2C4 trypomastigotes in rat L6 cells after 4 days. The conditions noted are these: Tulahuen C2C4, L6, 96 h. The series is classed as functional, organism-based. The procedure, abridged:
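L-6 myoblasts were seeded at 2000 cells/well in RPMI 1640 with 10% FBS and 2 mM L-glutamine. After 24 h, 5000 trypomastigotes were added with serial drug dilutions. Plates were kept at 37 °C in 5% CO₂ for 4 days. CPRG/Nonidet substrate was added and colour read at 540 nm after 2–4 h. IC50 was taken from the sigmoidal inhibition curve.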

Series [6] can be described thus: Cytotoxicity against mouse peritoneal macrophages. The format is cell-based, Macrophage. The conditions noted are these: read-out: MIC.
In series [7] the test system is Leishmania donovani. Kind of series: Antileishmanial activity against Leishmania donovani MHOM-ET-67/L82 amastigotes in mouse peritoneal macrophages. The format is functional, organism-based. Put shortly: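 Mouse peritoneal macrophages in RPMI 1640 with 10% heat-inactivated FBS were infected after 24 h with amastigotes at 3:1 (parasite:macrophage). Free parasites were removed at 4 h. Drug was added the next day and cells incubated for 96 h at 37 °C in 5% CO₂. Slides were MeOH-fixed and Giemsa-stained, and the infected/noninfected ratio counted microscopically as % of control. IC50 was obtained by linear regression.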

Converted amounts (≈) assume the structure as drawn. Bounds are passed on as bounds.

Usually IC50 stands for the concentration that gives 50% inhibition. The low end stands for greater potency, the high end for weaker potency. Turning to `COc1cc(OC)c(-c2ccc(OC)c3c(OC)cc(C)cc23)c2c1C(C)=N[C@@H](C)C2` [ANCISTROEALAINE A], the IC50 in series [1] came out at 4 µg/mL (≈ 9.53 µM); in series [2], 1.2 µg/mL (≈ 2.86 µM); in series [3], 3.46 µg/mL (≈ 8.25 µM); in series [5], 2.35 µg/mL (≈ 5.6 µM); in series [7], 4.1 µg/mL (≈ 9.77 µM). For the same molecule, the MCC at 96 h in series [4] is over 90 µg/mL. Moreover, the MCC in series [6] was over 30 µg/mL.
As for `COc1cc(OC)c2c(c1-c1ccc(O)c3c(OC)cc(C)cc13)C[C@H](C)N[C@H]2C` [ANCISTROEALAINE B], the half-maximal inhibitory concentration (IC50) in series [1] was found to be 0.79 µg/mL (≈ 1.94 µM); in series [2], 0.52 µg/mL (≈ 1.28 µM); in series [3], 2.03 µg/mL (≈ 4.98 µM); in series [5], 17.6 µg/mL (≈ 43.2 µM); in series [7], 10 µg/mL (≈ 24.5 µM). The MCC at 96 h in series [4] stood at 90 µg/mL. Also, the MCC in series [6] was over 30 µg/mL.
As for `O=C(Cn1ccnc1[N+](=O)[O-])NCc1ccccc1` [BENZNIDAZOLE], it took 0.3 µg/mL (≈ 1.15 µM) to reach half-maximal inhibition in series [5] (IC50).
Turning to `Nc1nc(N)nc(Nc2ccc([As]3SCC(CO)S3)cc2)n1` (stereo unspecified) [MELARSOPROL], the half-inhibitory concentration (IC50) in series [3] worked out at 0.0063 µg/mL.

The values above are taken from ChEMBL document CHEMBL1155616, “Ancistroealaines A and B, two new bioactive naphthylisoquinolines, and related naphthoic acids from Ancistrocladus ealaensis” (J Nat Prod, 2000).
